Screening results deposited in PubChem BioAssay by several laboratories.
The list is not random: actives were taken first. Their share in the collection is about 27%.
Cav32 inh: blocks human Cav3.2 T-type calcium channel | Cav3.2-expressing cells, Fluo-4 calcium fluorescence FDSS; hits give low values | B-score at 10 µM | actives 4% (n = 100,000) | AID 449739;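 active = single-dose well whose peak fluorescence ratio is a statistical outlier from its plate by either plate-standardised score or position-corrected B-score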
CYP2C19 inhib: human CYP2C19 inhibition; actives 21% (n = 96,000); CYP2C19 Supersomes, luciferin-H EGE luminescence, 30 min; inhibition, % at 5 µM; AID 778;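 active = CYP2C19 inhibition above a set limit at 5 µM in the primary screen, cut at about 50% in these data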
CYP2C19 activ: increases human CYP2C19 enzyme activity; 96,000 tested, under 10 active; activation factor at 5 µM; P33261; recombinant CYP2C19, luciferin-H EGE luminescence; hits give high values; 0 = fully inhibited enzyme, 1 = untreated enzyme;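 active = activation factor of at least 2 at 5 µM in the primary screen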
CYP2C9 activ: activators of human CYP2C9; recombinant CYP2C9, luciferin-H conversion, luminescence; hits give high values; factor 1 = untreated enzyme, 0 = blocked; actives 1.4% (n = 96,000); activation factor at 5 µM; AID 1024;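 active = activation factor of 2 or more for CYP2C9 at a 5 µM dose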
Target sequence (P11712 whole entry, looked up): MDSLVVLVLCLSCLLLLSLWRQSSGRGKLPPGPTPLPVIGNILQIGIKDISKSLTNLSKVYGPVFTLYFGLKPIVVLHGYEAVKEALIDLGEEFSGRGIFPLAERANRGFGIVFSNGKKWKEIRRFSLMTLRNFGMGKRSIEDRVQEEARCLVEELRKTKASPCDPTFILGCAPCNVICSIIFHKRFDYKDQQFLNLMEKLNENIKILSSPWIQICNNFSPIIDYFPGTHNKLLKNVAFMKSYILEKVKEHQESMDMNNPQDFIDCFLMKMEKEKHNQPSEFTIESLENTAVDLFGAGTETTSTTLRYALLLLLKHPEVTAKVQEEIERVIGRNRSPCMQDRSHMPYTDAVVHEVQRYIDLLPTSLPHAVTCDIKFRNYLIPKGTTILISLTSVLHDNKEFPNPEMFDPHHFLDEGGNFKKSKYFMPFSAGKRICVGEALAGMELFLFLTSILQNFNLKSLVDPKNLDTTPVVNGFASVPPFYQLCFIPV
HIV Rev-RRE inh: disrupts HIV-1 Rev binding to RRE RNA | Rev peptide-RRE RNA binding, FRET | inhibition, % at 8 µM | actives 0.79% (n = 97,000) | AID 704 | P05866;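 active = inhibition above the screen-wide mean plus 3 SD, cut at about 35% in these data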
Target sequence (P05866 whole entry, looked up): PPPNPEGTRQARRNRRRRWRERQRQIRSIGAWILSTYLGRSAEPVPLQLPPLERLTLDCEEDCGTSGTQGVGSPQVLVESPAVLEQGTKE
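Assay system: Labelled RRE RNA duplex and labelled Rev peptide | Times: 5 min preincubation and 15 min binding, 25 °C | Detection: FRET, ex 480 nm, em 540 and 671 nm | Evaluation: % inhibition of FRET ratio versus controls | Benchmarks: DMSO wells as 0% and neomycin B wells as 100% inhibition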
CYP2C9 inhib: human CYP2C9 inhibition | actives 20% (n = 96,000) | CYP2C9 Supersomes, luciferin-H conversion, luminescence | inhibition, % at 5 µM | P11712;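 active = blocking of liver enzyme CYP2C9 beyond about 50% at 5 µM, limit read from the data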
Large screens that a line does not name were inactive.

Cc1ccc2c(CC(=O)O)coc2c1C	none (no result: HIV Rev-RRE inh)
CCC(C)NS(=O)(=O)c1ccc(-c2csnn2)s1 (stereo unspecified)	CYP2C19 inhib 100
C/C(=N\NC(=O)c1csc2ccccc12)c1ccc(O)cc1	CYP2C19 inhib 84.3, CYP2C9 activ 2.8 (no result: Cav32 inh)
Cc1ccc2oc(-c3cccc(NC(=O)c4ccc(Br)o4)c3C)nc2c1	none
COc1ccc(N2C(=O)NC(NC(=O)c3ccncc3)(C(F)(F)F)C2=O)cc1 (stereo unspecified)	CYP2C9 inhib 55
COc1ccc(Cn2ccnc2)cc1Br	CYP2C19 inhib 92, CYP2C9 inhib 88
CCCSCCCNC(=O)c1cc2c(s1)CS(=O)(=O)C2	none
CC(CCc1ccccc1)NC(=O)C1CCN(S(=O)(=O)N2CCCCC2)CC1 (stereo unspecified)	none
O=[N+]([O-])c1ccc(C2CCCC/C2=N\OCc2cccc(F)c2)c([N+](=O)[O-])c1 (stereo unspecified)	none (no result: Cav32 inh)
CC(C)C[C@H](N)c1nnc(S(=O)(=O)Cc2ccc(F)cc2)o1	none (no result: HIV Rev-RRE inh)
CC1(C(=O)NCc2cccnc2)CCC(=O)N1Cc1cccs1 (stereo unspecified)	CYP2C19 inhib 52 (no result: Cav32 inh, HIV Rev-RRE inh)
COC(=O)C1=C(COc2ccccc2)NC(=O)NC1c1ccc(Cl)cc1 (stereo unspecified)	none (no result: CYP2C19 inhib, CYP2C19 activ, CYP2C9 activ, HIV Rev-RRE inh, CYP2C9 inhib)
Cc1nn(CCCC(=O)N2CCc3ccccc3C2)c(=O)c2cc3sccc3n12	CYP2C19 inhib 53.9, CYP2C9 inhib 50.8 (no result: Cav32 inh)
FC(F)Sc1ccc(NC(=S)NC2CCCCC2)cc1	CYP2C19 inhib 75, CYP2C9 activ 2.4
CC(C)CNS(=O)(=O)c1ccc2c(c1)OCCO2	none
CCC(C)SCc1nc2ccccc2[nH]1 (stereo unspecified)	CYP2C19 inhib 93 (no result: HIV Rev-RRE inh)
COc1ccccc1OCCCCNCCO	none
O=C(NCCc1ccc(Cl)cc1)C1CCN(S(=O)(=O)c2ccc(-n3cnnn3)cc2)CC1	none
COc1c(Cl)ccc(Cl)c1C(=O)OCC(=O)O	none (no result: HIV Rev-RRE inh)
CCOC(=O)c1nn(-c2ccccc2)c(-c2ccccc2)c1C(=O)c1ccccc1	CYP2C9 inhib 59
COc1ccc(C(C)NC(=O)c2ccccc2)cc1 (stereo unspecified)	CYP2C19 inhib 75
CC(C)c1ccc(CN(C(=O)C2COc3ccccc3O2)C2CCS(=O)(=O)C2)cc1 (stereo unspecified)	Cav32 inh -4.4
O=C(c1ccco1)N(Cc1cc2ccccc2[nH]c1=O)C1CCCCC1	CYP2C9 inhib 54
CSc1cccc(NC(=O)C2CCCN2S(=O)(=O)c2ccc(Br)s2)c1 (stereo unspecified)	CYP2C19 inhib 97.5, CYP2C9 inhib 74.4
Cc1c(C(=O)N(C)Cc2ccccc2)oc2ccc(S(=O)(=O)N3CCCC3)cc12	CYP2C9 inhib 95
CCN(CC)c1ccc(NC(=O)COc2ccc(C)cc2)cc1	CYP2C19 inhib 66
Cc1cc(C(F)(F)F)nc(NCc2cccnc2)n1	none (no result: CYP2C19 inhib, CYP2C19 activ, CYP2C9 activ, CYP2C9 inhib)
O=C(Nc1ccnc(-c2cccnc2)n1)c1cccc(Cl)c1Cl	CYP2C19 inhib 51
COc1ccc(-n2nnnc2SCC(=O)c2ccc(O)c(O)c2)cc1	none
Cc1cc(C(=O)NCc2cccs2)c(C)o1	CYP2C19 inhib 50
C=CCn1c(Cc2csc(N)n2)nnc1SCC(=O)Nc1ccccc1C(F)(F)F	CYP2C19 inhib 53.2
COC(=O)C1=C(N)Oc2cc(C)n(Cc3cccnc3)c(=O)c2C1c1cccc(OC)c1OC (stereo unspecified)	CYP2C9 inhib 50
O=C(C1CC1)N1CCc2cc(Br)cc(S(=O)(=O)NCc3ccccn3)c21	none (no result: HIV Rev-RRE inh)
COc1ccc(-c2cc(C(F)F)n3ncc(C(=O)N4CCN5CCCC5C4)c3n2)cc1 (stereo unspecified)	none
CCCCn1c(SCC(=O)N2CCCCC2)nc2cc(S(N)(=O)=O)ccc21	none
CC1=NC(C)Cc2ccccc21 (stereo unspecified)	none (no result: Cav32 inh)
COc1ccc(S(=O)(=O)N(CC(=O)N/N=C/c2cccs2)c2cc(C)cc(C)c2)cc1OC	CYP2C19 inhib 53, CYP2C9 inhib 60
COc1ccc(C(=O)c2ccc(N3CCN(C4CC(=O)NC4=O)CC3)cc2)cc1F (stereo unspecified)	none
Cc1ccc(S(=O)(=O)N2CCN(S(=O)(=O)N(C)C)CC2)c(C)c1	none
Cc1ccc(NC(=O)CC2SC3=NCCCN3C2=O)c(C)c1 (stereo unspecified)	none (no result: Cav32 inh)
C#CCSc1nnc(-c2sc(-c3ccccc3)nc2C)n1C	CYP2C19 inhib 87
CCOc1ccccc1NC(=O)C1CC2CCCC(C1)C2=O (stereo unspecified)	none
O=C(NC1CCCCC1)c1sc(=S)n2c1[nH]c(=O)c1ccccc12	Cav32 inh -6.3, CYP2C19 inhib 72, CYP2C9 inhib 95
O=C(CCCC(=O)N(CC(=O)NC1CCCC1)Cc1ccc(F)cc1)Nc1ccccn1	CYP2C9 inhib 52
Cc1ccc(C(c2nnnn2CCc2ccccc2)N2CCSCC2)cc1 (stereo unspecified)	none (no result: Cav32 inh)
CCOCCCNC(=S)NCCNc1nc2c(C)cccc2cc1C#N	none
O=c1oc2c(CN3CCOCC3)c(O)c(Cl)cc2c2c1CCCC2	none (no result: HIV Rev-RRE inh)
CC(=O)Nc1ccc(OC(=O)c2ccco2)cc1	none (no result: Cav32 inh, CYP2C19 inhib, CYP2C19 activ, CYP2C9 activ, CYP2C9 inhib)
O=C(c1cccc(C(F)(F)F)c1)N1CCOC12CCN(c1ncc(C(F)(F)F)cc1Cl)CC2	none
CCOC(=O)C1CCN(c2nnc(N3CCCC3=O)s2)CC1	none (no result: HIV Rev-RRE inh)
O=S(=O)(c1ccccc1)c1cnn(-c2ccccc2)c1-c1ccc(Cl)cc1	Cav32 inh -3.9, CYP2C19 inhib 55
O=C(NC1CCCCC1)N(Cc1ccccc1)Cc1ccco1	Cav32 inh -9.1
O=C(CCCn1c(=S)[nH]c2cc3c(cc2c1=O)OCO3)N1CCN(c2ccccc2F)CC1	none
CCCC1C2C(=O)N(c3ccccc3)C(=O)C2ON1c1ccccc1 (stereo unspecified)	CYP2C19 inhib 56.0, CYP2C9 inhib 55.4
Cc1cccc(-c2c3c(=O)n(C)c(=O)n(C)c3cn2-c2ccccc2O)c1	CYP2C9 inhib 71
COCCn1nnnc1C(c1ccc(C)cc1)N1CCN(Cc2ccc3c(c2)OCO3)CC1 (stereo unspecified)	CYP2C9 inhib 51 (no result: Cav32 inh, HIV Rev-RRE inh)
COc1ccc(C(=O)N2CCCc3ccccc32)cc1	none
CCCCn1c(-c2nn(C)cc2Cl)n[nH]c1=S	CYP2C19 inhib 52
CCC(CC)C(=O)N=C1SC2CS(=O)(=O)CC2N1CCc1ccc(OC)cc1 (stereo unspecified)	CYP2C19 inhib 80, CYP2C9 inhib 77
CC1=C(C(=O)OCc2ccccc2)C(c2ccc(-c3ccccc3)cc2)NC(=O)N1CCCC(=O)O (stereo unspecified)	none (no result: CYP2C19 inhib, CYP2C19 activ, CYP2C9 activ, HIV Rev-RRE inh, CYP2C9 inhib)
COc1ccc(C2C3=C(Nc4ncnn42)c2ccccc2CCC3)cc1 (stereo unspecified)	CYP2C19 inhib 92, CYP2C9 inhib 68
